Experiment: phase I trial: safety and tolerability
Type: in vivo, human
Summary of the method: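 Fifteen patients were dosed orally twice daily (three per cohort, 100–800 mg). AEs, DLTs, physical exams, vital signs, ECGs and laboratory chemistry, hematology and coagulation were recorded from first dose to end of treatment. AEs were graded by the investigator using NCI CTCAE v4.03. DLTs were assessed in cycle 1 (days 1–28): grade ≥3 or immune-related non-hematologic events, and grade ≥4 hematologic events.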

[1] = 800 mg two times per day, one patient

NS(=O)(=O)[C@H]1CC[C@](F)(CC[C@H]2c3ccccc3-c3cncn32)CC1 [M4112]
grade 3 allergic dermatitis: DLT during cycle 1 [1] | serious TEAE (one patient, 800 mg two times per day cohort, related to treatment)
≤ 6 h: time to resolution of the DLT after treatment withdrawal (800 mg two times per day, grade 3 allergic dermatitis with fever and hypotension)
0 n (%): Any SAE (100 mg two times per day (n=3)) | Any SAE (200 mg two times per day (n=3))
grade 2 QT prolongation: QT prolongation resulting in dose reduction (not a DLT) [1]
2 (66.7) n (%): Dyspepsia (100 mg two times per day (n=3)) | Fatigue (100 mg two times per day (n=3)) | Vomiting (100 mg two times per day (n=3)) | Diarrhea (600 mg two times per day (n=3)) | Lipase increased (600 mg two times per day (n=3)) | Aspartate aminotransferase increased (800 mg two times per day (n=3))
no DLTs were observed: DLT (600 mg two times per day (n=3))
grade 2 ascites: serious TEAE (one patient, 600 mg two times per day cohort, unrelated to treatment)
20.5%: median probability of a DLT (Bayesian model estimate) (800 mg)
15 (100) n (%): Any AE (Total (N=15))
1 (33.3) n (%): Cough (100 mg two times per day (n=3)) | Decreased appetite (100 mg two times per day (n=3)) | Dysphagia (100 mg two times per day (n=3)) | Maculopapular rash (100 mg two times per day (n=3)) | Nausea (100 mg two times per day (n=3)) | Palmar-plantar erythrodysesthesia syndrome (100 mg two times per day (n=3)) | Blood creatine phosphokinase increased (200 mg two times per day (n=3)) | Cough (200 mg two times per day (n=3)) | Dehydration (200 mg two times per day (n=3)) | Diarrhea (200 mg two times per day (n=3)) | Fever (200 mg two times per day (n=3)) | Hypercalcemia (200 mg two times per day (n=3)) | Lipase increased (200 mg two times per day (n=3)) | Lymphocyte count decreased (200 mg two times per day (n=3)) | Nausea (200 mg two times per day (n=3)) | Platelet count decreased (200 mg two times per day (n=3)) | Vomiting (200 mg two times per day (n=3)) | Abdominal distension (400 mg two times per day (n=3)) | Abdominal pain (400 mg two times per day (n=3)) | Alanine aminotransferase increased (400 mg two times per day (n=3)) | Amylase increased (400 mg two times per day (n=3)) | Anemia of malignant disease (400 mg two times per day (n=3)) | Any SAE (400 mg two times per day (n=3)) | Blood creatine phosphokinase increased (400 mg two times per day (n=3)) | Blood creatinine increased (400 mg two times per day (n=3)) | Cough (400 mg two times per day (n=3)) | Decreased appetite (400 mg two times per day (n=3)) | Dysphagia (400 mg two times per day (n=3)) | Fatigue (400 mg two times per day (n=3)) | Hypercalcemia (400 mg two times per day (n=3)) | Maculopapular rash (400 mg two times per day (n=3)) | Palmar-plantar erythrodysesthesia syndrome (400 mg two times per day (n=3)) | Tumor pain (400 mg two times per day (n=3)) | Abdominal distension (600 mg two times per day (n=3)) | Abdominal pain (600 mg two times per day (n=3)) | Amylase increased (600 mg two times per day (n=3)) | Anemia of malignant disease (600 mg two times per day (n=3)) | Any SAE (600 mg two times per day (n=3)) | Blood alkaline phosphatase increased (600 mg two times per day (n=3)) | Blood creatinine increased (600 mg two times per day (n=3)) | Dehydration (600 mg two times per day (n=3)) | Fatigue (600 mg two times per day (n=3)) | Gamma-glutamyl transferase increased (600 mg two times per day (n=3)) | Nausea (600 mg two times per day (n=3)) | Tumor pain (600 mg two times per day (n=3)) | Vomiting (600 mg two times per day (n=3)) | Alanine aminotransferase increased (800 mg two times per day (n=3)) | Any SAE (800 mg two times per day (n=3)) | Blood alkaline phosphatase increased (800 mg two times per day (n=3)) | Blood creatine phosphokinase increased (800 mg two times per day (n=3)) | Blood creatinine increased (800 mg two times per day (n=3)) | Decreased appetite (800 mg two times per day (n=3)) | Fatigue (800 mg two times per day (n=3)) | Fever (800 mg two times per day (n=3)) | Gamma-glutamyl transferase increased (800 mg two times per day (n=3)) | Lymphocyte count decreased (800 mg two times per day (n=3)) | Nausea (800 mg two times per day (n=3)) | Platelet count decreased (800 mg two times per day (n=3))
not established: RP2D (in vivo)
33.3%: TEAE fatigue (all patients (N=15))
4 (26.7) n (%): Nausea (Total (N=15)) | Vomiting (Total (N=15))
no MTD was defined: MTD (doses up to 800 mg two times per day)
0 (0.0) n (%): Abdominal distension (100 mg two times per day (n=3)) | Abdominal pain (100 mg two times per day (n=3)) | Alanine aminotransferase increased (100 mg two times per day (n=3)) | Amylase increased (100 mg two times per day (n=3)) | Anemia of malignant disease (100 mg two times per day (n=3)) | Aspartate aminotransferase increased (100 mg two times per day (n=3)) | Blood alkaline phosphatase increased (100 mg two times per day (n=3)) | Blood creatine phosphokinase increased (100 mg two times per day (n=3)) | Blood creatinine increased (100 mg two times per day (n=3)) | Dehydration (100 mg two times per day (n=3)) | Diarrhea (100 mg two times per day (n=3)) | Fever (100 mg two times per day (n=3)) | Gamma-glutamyl transferase increased (100 mg two times per day (n=3)) | Hypercalcemia (100 mg two times per day (n=3)) | Lipase increased (100 mg two times per day (n=3)) | Lymphocyte count decreased (100 mg two times per day (n=3)) | Platelet count decreased (100 mg two times per day (n=3)) | Tumor pain (100 mg two times per day (n=3)) | Abdominal distension (200 mg two times per day (n=3)) | Abdominal pain (200 mg two times per day (n=3)) | Alanine aminotransferase increased (200 mg two times per day (n=3)) | Amylase increased (200 mg two times per day (n=3)) | Anemia of malignant disease (200 mg two times per day (n=3)) | Aspartate aminotransferase increased (200 mg two times per day (n=3)) | Blood alkaline phosphatase increased (200 mg two times per day (n=3)) | Blood creatinine increased (200 mg two times per day (n=3)) | Decreased appetite (200 mg two times per day (n=3)) | Dyspepsia (200 mg two times per day (n=3)) | Dysphagia (200 mg two times per day (n=3)) | Fatigue (200 mg two times per day (n=3)) | Gamma-glutamyl transferase increased (200 mg two times per day (n=3)) | Maculopapular rash (200 mg two times per day (n=3)) | Palmar-plantar erythrodysesthesia syndrome (200 mg two times per day (n=3)) | Tumor pain (200 mg two times per day (n=3)) | Aspartate aminotransferase increased (400 mg two times per day (n=3)) | Blood alkaline phosphatase increased (400 mg two times per day (n=3)) | Dehydration (400 mg two times per day (n=3)) | Diarrhea (400 mg two times per day (n=3)) | Dyspepsia (400 mg two times per day (n=3)) | Fever (400 mg two times per day (n=3)) | Gamma-glutamyl transferase increased (400 mg two times per day (n=3)) | Lipase increased (400 mg two times per day (n=3)) | Lymphocyte count decreased (400 mg two times per day (n=3)) | Nausea (400 mg two times per day (n=3)) | Platelet count decreased (400 mg two times per day (n=3)) | Vomiting (400 mg two times per day (n=3)) | Alanine aminotransferase increased (600 mg two times per day (n=3)) | Aspartate aminotransferase increased (600 mg two times per day (n=3)) | Blood creatine phosphokinase increased (600 mg two times per day (n=3)) | Cough (600 mg two times per day (n=3)) | Decreased appetite (600 mg two times per day (n=3)) | Dyspepsia (600 mg two times per day (n=3)) | Dysphagia (600 mg two times per day (n=3)) | Fever (600 mg two times per day (n=3)) | Hypercalcemia (600 mg two times per day (n=3)) | Lymphocyte count decreased (600 mg two times per day (n=3)) | Maculopapular rash (600 mg two times per day (n=3)) | Palmar-plantar erythrodysesthesia syndrome (600 mg two times per day (n=3)) | Platelet count decreased (600 mg two times per day (n=3)) | Abdominal distension (800 mg two times per day (n=3)) | Abdominal pain (800 mg two times per day (n=3)) | Amylase increased (800 mg two times per day (n=3)) | Anemia of malignant disease (800 mg two times per day (n=3)) | Cough (800 mg two times per day (n=3)) | Dehydration (800 mg two times per day (n=3)) | Diarrhea (800 mg two times per day (n=3)) | Dyspepsia (800 mg two times per day (n=3)) | Dysphagia (800 mg two times per day (n=3)) | Hypercalcemia (800 mg two times per day (n=3)) | Lipase increased (800 mg two times per day (n=3)) | Maculopapular rash (800 mg two times per day (n=3)) | Palmar-plantar erythrodysesthesia syndrome (800 mg two times per day (n=3)) | Tumor pain (800 mg two times per day (n=3)) | Vomiting (800 mg two times per day (n=3))
no deaths reported: deaths during the dose-escalation phase (all doses)
Two patients: dose reductions due to AEs (one grade 3 diarrhea and one grade 3 rash after the DLT period) (600 mg two times per day)
2 (13.3) n (%): Abdominal distension (Total (N=15)) | Abdominal pain (Total (N=15)) | Alanine aminotransferase increased (Total (N=15)) | Amylase increased (Total (N=15)) | Anemia of malignant disease (Total (N=15)) | Aspartate aminotransferase increased (Total (N=15)) | Blood alkaline phosphatase increased (Total (N=15)) | Dehydration (Total (N=15)) | Dyspepsia (Total (N=15)) | Dysphagia (Total (N=15)) | Fever (Total (N=15)) | Gamma-glutamyl transferase increased (Total (N=15)) | Hypercalcemia (Total (N=15)) | Lymphocyte count decreased (Total (N=15)) | Maculopapular rash (Total (N=15)) | Palmar-plantar erythrodysesthesia syndrome (Total (N=15)) | Platelet count decreased (Total (N=15)) | Tumor pain (Total (N=15))
grade 3 disease progression: serious TEAE (one patient, 400 mg two times per day cohort, unrelated to treatment)
3.1%–62.2: probability of a DLT, 95% credible interval (800 mg)
13.3%: patients who discontinued M4112 treatment due to TEAEs (two of 15 patients)
5 (33.3) n (%): Fatigue (Total (N=15))
3 (100) n (%): Any AE (100 mg two times per day (n=3)) | Any AE (200 mg two times per day (n=3)) | Any AE (400 mg two times per day (n=3)) | Any AE (600 mg two times per day (n=3)) | Any AE (800 mg two times per day (n=3))
26.7%: TEAE nausea (all patients (N=15)) | TEAE vomiting (all patients (N=15))
3 (20.0) n (%): Any SAE (Total (N=15)) | Blood creatine phosphokinase increased (Total (N=15)) | Blood creatinine increased (Total (N=15)) | Cough (Total (N=15)) | Decreased appetite (Total (N=15)) | Diarrhea (Total (N=15)) | Lipase increased (Total (N=15))

— article PMC7449315 (Journal for Immunotherapy of Cancer, 2020)
